Assay outcomes: PubChem, The Scripps Research Institute Molecular Screening Center
Shown are actives, neighbours in structure and some others; about 0.74% of the full set was active somewhere.
DDE Tn6 FP inh – inhibitors of Tn6 peptide binding to fibrin DD(E), primary screen, biochemical, fluorescence polarization, human fibrin, Tn6 probe; Fibrin DD(E) TRITC-Tn6 fluorescence polarization displacement; inhibition, % at 8.3 µM; 370,000 compounds, 0.21% hits; AID 720509, 2013;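 active = inhibition above a per-campaign cutoff: mean of compounds within control limits plus 3 SD, cut at about 15% in these data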;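 also: 0% = median of all compound wells on the plate and 100% = blocking peptide control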
ARFGAP1 inhibitor – inhibitors of rat ARFGAP1 GAP activity, primary screen, biochemical, fluorescence polarization, GDP tracer; Arfgap1-stimulated ARF1 GTP hydrolysis, GDP FP detection; ADP-ribosylation factor GTPase-activating protein 1 (Rattus norvegicus), Q62848; inhibition, % at 16.5 µM; AID 651572, 2012; 360,000 compounds, 0.26% hits;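 active = inhibition above a per-plate limit, mean inhibition of low control wells plus 3 SD, cut at about 25% in these data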;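 also: 0% = DMSO wells with enzyme and 100% = wells lacking Arfgap1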
Target sequence (Q62848 1-136 limits assumed): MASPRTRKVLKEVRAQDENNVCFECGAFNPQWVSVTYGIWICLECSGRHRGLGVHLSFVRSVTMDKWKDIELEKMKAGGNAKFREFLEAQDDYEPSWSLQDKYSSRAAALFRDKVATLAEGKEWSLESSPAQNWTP
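System: truncated rat Arfgap1 GAP domain / Medium: HEPES-based buffer, pH 7.5 / Also added: N-terminally truncated human ARF1-GTP substrate / Incubation: enzyme reaction 120 min at 25 °C after 20 min preincubation / Measured by: FP of antibody-bound GDP Alexa 633 tracer, ex 620/em 688 nm / Replicates: singlicate, each compound tested once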
ASAP1 inh – inhibitors of human ASAP1 ArfGAP activity, primary screen, biochemical, fluorescence polarization; Arf-GAP with SH3 domain, ANK repeat and PH domain-containing protein 1 (Homo sapiens), …; ASAP1-stimulated ARF1 GTP hydrolysis, GDP FP detection; inhibition, % at 16.5 µM; 360,000 compounds, 0.19% hits; in the data active = inhibition above about 25%;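 also: 0% = vehicle with enzyme and substrate and 100% = no enzyme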
DDE Tn7 FP inh – inhibitors of Tn7 peptide binding to fibrin DD(E), primary screen, biochemical, fluorescence polarization, human fibrin, Tn7 probe; FP displacement of FITC-Tn7 peptide from fibrin DD(E); 0% = median of compound wells per plate; inhibition, % at 8.3 µM; 370,000 compounds, 0.13% hits; AID 720508, 2013;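 active = inhibition above the mean of compounds falling within the control limits plus 3 SD of them, cut at about 14% in these data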;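 also: 0% = plate median of compound wells and 100% = 10 µM Aha-Tn7 peptide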
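Measure: % inhibition scaled between sample-field median and high-control FP; Test system: human fibrin DD(E); Quantity: 2 µM final DD(E) protein; Doses: one dose, 8.3 µM nominal; Schedule: compound with protein 10 min, then 3 h after probe, room temperature; Detection: fluorescence polarization; Medium: Tris buffer with calcium and detergent, pH 7.8.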
Tn6 DDE ctr – counter-screen for inhibitors of Tn6 peptide binding to fibrin DD(E). shares compounds with DDE Tn6 FP inh. TRITC-Tn6 fluorescence polarization displacement; 0% = median of compound wells, not DMSO. inhibition, % at 8.3 µM. 680 compounds, 2% hits. AID 720621;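 active = inhibition above the mean of test compounds lying between the control limits plus 3 SD of those, cut at about 14% in these data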;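 also: 0% = median of compound wells and 100% = wells with Aha-Tn7 blocking peptide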
Tn6 DDE conf – inhibitors of Tn6 peptide binding to fibrin DD(E), confirmation, biochemical, fluorescence polarization, human fibrin, Tn6 probe | inhibition, % at 8.3 µM | FP displacement of TRITC-Tn6 peptide from DD(E); 0% = per-plate median of test wells | shares compounds with DDE Tn6 FP inh | 680 compounds, 10% hits;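 active = inhibition above the mean of compounds lying within the control limits plus 3 SD, cut at about 16% in these data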;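 also: 100% = high control wells holding a competing inhibitor peptide at 10 µM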
* hit, by the source's call; x = no result shown; ! = not confirmed by another sample.

SMILES | DDE Tn6 FP inh | ARFGAP1 inhibitor | ASAP1 inh | DDE Tn7 FP inh | Tn6 DDE ctr | Tn6 DDE conf
O=C(NC1=N[C@@]2(C=C3CCCCC3n3c(=O)n(-c4ccccc4)c(=O)n32)CN1Cc1ccccc1)c1ccccc1 (stereo partly specified) | 2 | x | x | 4 | x | x
C[C@@H]1CN(Cc2nc(-c3ccc(Cl)cc3)no2)C[C@H](C)O1 | 17* | -1 | -1 | -3 | -1 | -4
S=C(NCc1ccc(Cl)cc1)OC1CCC12CCC(c1ccccc1)CC2 (stereo unspecified) | 4 | x | x | 8 | x | x
CNC(=O)c1cc(Oc2ccc(NC(=O)Nc3ccc(Cl)c(C(F)(F)F)c3)cc2)ccn1 | 34* | 15 | 18 | -2 | -1 | -2
COCCn1c(-c2ccc(OC)cc2)nc2ccccc21 | -1 | -6 | -13 | 0 | x | x
CCC(C)(C)C1CCc2c(sc(N)c2C(N)=O)C1 (stereo unspecified) | 17* | -14 | -8 | 7 | -3 | -10
CCCCCc1ccc(NC(=O)O[C@@H]2CC[C@@]34CCCN3C(=O)CCC[C@H]4C2)cc1 | 1 | x | x | 4 | x | x
COc1ccc(-n2c(SCC(=O)N/N=C(/C)c3cccc(O)c3)nc3ccccc3c2=O)cc1 | 9 | x | x | -5 | x | x
Cc1ccc(NC(=O)c2ccc(Cl)c(NC(=O)c3cccs3)c2)cc1 | -8 | -5 | 9 | 9 | x | x
CC(C)(O)C(=O)NNC(=S)Nc1cccc(C(F)(F)F)c1 | 17* | 6 | 1 | 5 | 3 | 2
Cc1cc2ncc(S(=O)(=O)C(C)(C)C)c(N)n2n1 | 17* | 5 | 5 | 0 | 8 | 3
Cc1c(C(=O)NCc2cccc(Cl)c2)sc(=O)n1Cc1cccc(F)c1 | -9 | -3 | 6 | 1 | x | x
CCCCCc1ccc(NC(=O)OCCCN2CCC3(CCC(c4ccccc4)CC3)C2=O)cc1 (stereo unspecified) | 4 | x | x | 3 | x | x
COC(=O)C[C@H]1CC[C@H]2[C@H](COc3ccc(NC(=O)C4CCOCC4)cc3C(=O)N2C)O1 | -6 | x | x | 1 | x | x
COC(=O)[C@]12C[C@H](CC(=O)NCc3ccc(OC)c(OC)c3)C(=O)N(CCc3ccc(OC)c(OC)c3)C1=C[C@H](COCc1ccccc1)O[C@@H]2C | 15* | x | x | 2 | -5 | -10
COc1ccc2c(CCNC(N)=S)c[nH]c2c1 | 7 | -10 | -1 | 4 | x | x
O=C1c2ccccc2CCC12N=NCC2c1ccc(Cl)cc1 (stereo unspecified) | 17* | 12 | -17 | 1 | -5 | -11
NC(=O)C1(N2CCCCC2)CCN(C(=O)CSc2nc3ccccc3s2)CC1 | 17* | -8 | 10 | 3 | 3 | 2
CCN1C=C(Cc2ccc(F)cc2)C2=C(C1)C(c1ccc(F)cc1)C(C#N)=C(N)O2 (stereo unspecified) | 18* | -1 | -5 | 8 | 9 | 9
C=CCn1c(=O)c2c(nc3n2CC(C)CN3Cc2ccccc2)n(C)c1=O (stereo unspecified) | 17* | 12 | -3 | -8 | -1 | -12
O=c1c2ccccc2sn1-c1ccc(S(=O)(=O)N2CCCC2)cc1 | -2 | -11 | 0 | 6 | x | x
O=S(=O)(Nc1cccc(-c2cn3cccnc3n2)c1)c1ccc(-c2ccccc2)cc1 | 20* | 5 | -4 | -3 | 1 | -6
Cc1cc(C)cc(NC(=O)N2CCNC(=O)C2CC(=O)Nc2cc(Cl)ccc2Cl)c1 (stereo unspecified) | 16* | 9 | -3 | 6 | 8 | -1
Cc1csc(SCC(=O)NCc2cccc(Cl)c2)n1 | 17* | -10 | 4 | 1 | 1 | 1
COC(=O)C1CN(Cc2ccccc2)CCS(=O)(=O)N1Cc1cn(Cc2ccc(C)cc2)nn1 (stereo unspecified) | -2 | x | x | 4 | x | x
CCN1C(=O)CC(N2CCN(CC(=O)NC(C)C)CC2)C1=O (stereo unspecified) | 16* | -3 | 1 | -2 | 1 | -2
